# Assay outcomes: PubChem, The Scripps Research Institute Molecular Screening Center
# A selection: hits, their analogues and other compounds. The true share with any hit is near 4.5%.
# OX1R antag-1 = antagonists of human orexin 1 receptor (OX1R). Orexin/Hypocretin receptor type 1 (Homo sapiens), O43613. AID 485270, 2010. OX1R-expressing cells, FRET antagonist read-out. actives 1.8% (n = 330,000). inhibition, % at 6.6 µM; in the data active = inhibition mostly above about 38%, no sharp cut-off; inactive = mostly below about 40%;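 also: 0% = agonist challenge alone and 100% = reference antagonist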
# Target sequence (O43613 whole entry, looked up): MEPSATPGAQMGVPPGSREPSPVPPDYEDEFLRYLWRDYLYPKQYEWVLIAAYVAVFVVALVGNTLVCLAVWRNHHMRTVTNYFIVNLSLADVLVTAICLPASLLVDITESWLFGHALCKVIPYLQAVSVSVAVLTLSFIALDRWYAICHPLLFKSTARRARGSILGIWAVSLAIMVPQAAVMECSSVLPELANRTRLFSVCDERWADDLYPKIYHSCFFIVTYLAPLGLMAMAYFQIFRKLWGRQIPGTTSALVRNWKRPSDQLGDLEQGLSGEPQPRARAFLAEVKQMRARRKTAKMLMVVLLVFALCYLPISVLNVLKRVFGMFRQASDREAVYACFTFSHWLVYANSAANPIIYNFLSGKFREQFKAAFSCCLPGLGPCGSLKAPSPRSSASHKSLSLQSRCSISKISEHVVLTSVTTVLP
# GPR7 antag = GPR7 receptor antagonists, primary screen, cell-based, fluorescence, single concentration; GPR7-expressing cells, fluorescence antagonist assay; inhibition, % at 4.4 µM; Neuropeptides B/W receptor type 1 (Homo sapiens), P48145; actives 1.1% (n = 290,000); in the data active = inhibition above about 16%, passing the limit was not always enough;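 also: cells stimulated with the agonist NPW; 0% = agonist with vehicle and 100% = vehicle without agonist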
# CHO parental Ca = ATP-evoked calcium signal inhibitors, parental CHO, primary screen, counter-screen for OX1R antagonist project, cell-based, fluorescence, Fluo-8 calcium dye; actives 0.63% (n = 330,000); inhibition, % at 5.6 µM; parental CHO-K1, ATP-induced calcium, Fluo-8 fluorescence; AID 463079, 2010;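 active = inhibition above that plate's mean sample inhibition plus 3 SD, cut at about 26% in these data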;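 also: 0% = ATP-challenged DMSO wells and 100% = DMSO wells without ATP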
#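 Measured by: calcium-sensitive Fluo-8 fluorescence / Test system: CHO parental line / Controls: ATP-challenged DMSO wells low, unchallenged DMSO wells high / Measure: % inhibition / Compound: single nominal dose of 5.6 µM per compound / Replicates: single well per compound, no replicates / Reagent: ATP as calcium-mobilizing challenge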
# TAAR1 ag = human TAAR1 agonists, primary screen, Fluo-8 calcium fluorescence, CHO RD-HGA16 cells; Trace amine-associated receptor 1 (Homo sapiens), Q96RJ0; activation, % at 3 µM; vehicle wells 0%, saturating PEA agonist 100%; actives 0.99% (n = 360,000);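 active = activation above the mean activation of all test compounds in the run plus 3 SD, cut at about 38% in these data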
#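 Repeats: no replicates (n 1) | Material: CHO-derived RD-HGA16 cells with stable Gα16 and human TAAR1 | Technique: Kinetic Fluo-8 calcium fluorescence | Schedule: 17-24 h seeding, 75 min 37 °C dye, 30 min RT | Evaluation: % activation from peak over basal fluorescence ratio, DMSO-to-PEA scaled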
# OX1R antag-2 = OX1R (HCRTR1) antagonists, primary screen, fluorescence, CHO/OX1R cells, Fluo-8 calcium, orexin A. actives 0.43% (n = 330,000). inhibition, % at 5 µM. Orexin/Hypocretin receptor type 1 (Homo sapiens), O43613. Fluo-8 calcium fluorescence;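 active = inhibition above its plate's threshold, mean inhibition of all tested compounds on the plate plus 3 SD, cut at about 37% in these data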;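 also: 0% = orexin A challenge wells and 100% = SB-334867-A antagonist wells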
# TAAR1 antagonist = human TAAR1 antagonists, primary screen, Fluo-8 calcium fluorescence, CHO RD-HGA16 cells; actives 1.5% (n = 360,000); inhibition, % at 3 µM; antagonist;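 active = inhibition above a per-plate cutoff, the mean inhibition of test compounds on that plate plus 3 SD, cut at about 49% in these data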;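 also: 0% = DMSO plus EC80 beta-PEA response and 100% = DMSO alone without agonist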
#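 Assay system: RD-HGA16 CHO cells with stable hTAAR1 and Gα16 / Reagent: EC80 β-phenethylamine stimulus / Doses: 3 µM, single point / Timing: dye loading 75 min at 37 °C, then 30 min room temperature / Measured by: Fluo-8 intracellular calcium dye fluorescence, real-time kinetic reads / Controls: vehicle wells and EC80 agonist wells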
# * marks the source's active call; other numbers are inactive results; · = no result shown.
SMILES,OX1R antag-1,GPR7 antag,CHO parental Ca,TAAR1 ag,OX1R antag-2,TAAR1 antagonist
Cc1cc(NC(=O)c2ccc([N+](=O)[O-])cc2)n(CCC#N)n1,46*,-6,9,-1,-4,-1
COC(=O)C[C@@H]1C[C@H]2c3cc(NC(=O)Nc4ccccc4F)ccc3O[C@H]2[C@@H](CO)O1,·,·,·,0,·,8
CCc1cccc(CC)c1NC(=O)CO/N=C(\C)c1cccs1,12,11,0,1,-9,4
O=C(Cc1c[nH]c2ccccc12)Nc1ccc(Nc2cccnc2)c(-c2ccc(Oc3ccccc3)cc2)c1,·,·,·,2,·,30
Cc1cccn2c(=O)c3cc(C(=O)NCC4CCCO4)c(=N)n(C4CCCC4)c3nc12 (stereo not drawn),59*,-15,-2,1,-26,-12
Cc1csc(=O)n1CC(=O)OCc1nnc(-c2ccc([N+](=O)[O-])cc2)o1,37*,·,-2,7,1,0
COc1ccc(OC)c(N(CC(=O)NCCSCc2ccco2)S(=O)(=O)c2ccccc2)c1,51*,10,-15,10,-3,32
CC(C)C[C@H]1COc2cccc(NCCO)c2S(=O)(=O)N1,·,·,·,2,·,-5
CC(=O)NC(=S)c1c(N)n(Cc2ccccc2)c(=O)n(C)c1=O,4,21*,-8,·,-39,·
O=C(CNC(=O)c1ccc(Cl)cc1Cl)OCc1cn2cc(Br)ccc2n1,7,·,-13,-1,-31,-2
Cc1nc2cc(Oc3nc(NCCN(C)C)nc4ccsc34)ccc2s1,·,·,·,4,·,-31
O=C1NC(=O)C2(CCCc3ccc(N(CCO)CCO)cc32)N1 (stereo not drawn),·,·,·,0,·,5
CCCCn1c(N)c(N(CCOC)C(=O)CCCc2cccs2)c(=O)[nH]c1=O,13,·,-23,4,-1,-25
COc1ccc(-n2c(C)cc(C(=O)COC(=O)Cn3cnc4ccccc43)c2C)cc1,32,0,34*,5,18,27
C=CCNc1nc(Cl)nc(Nc2cc(Cl)ccc2OC)n1,·,-16,·,-1,·,3
COc1ccccc1NC(=O)C1CCCN1S(=O)(=O)c1cccc2nsnc12 (stereo not drawn),76*,-19,-12,·,20,·
O=C(C[C@@H]1C[C@@H]2c3cc(NC(=O)C4CCOCC4)ccc3O[C@@H]2[C@H](CO)O1)NCc1ccccn1,·,·,·,3,·,11
O=C(Nc1ccccc1F)c1ccc(-c2cccc([N+](=O)[O-])c2)o1,64*,-3,-11,-3,-22,-9
C=CCN=C1NC(c2ccccc2)C(C(=O)OC)=C(C)N1C (stereo not drawn),·,·,·,2,·,-12
COc1cc(C(=O)NNC(=S)NC(=O)c2ccc3c(c2)OCO3)cc(OC)c1OC,17,5,-13,44*,-33,-30
CCOC(=O)c1nn(-c2ccc(Cl)cc2)c2nc(CC)c(C#N)c(=O)n12,13,-10,-16,1,-30,-11
COC(=O)C1=C(C)N(Cc2ccccc2C(F)(F)F)C(=NCC2CC2)NC1c1cccc(F)c1 (stereo not drawn),·,·,·,13,·,-16
Cc1nc(N2CCN(c3ccccc3)CC2)nc2c1C(=O)CCC2,9,-5,-7,11,-15,57*
Cc1cccc(C(C)C)c1NC(=O)CSc1cccc[n+]1[O-],9,·,-6,2,-18,-13
FC(F)(F)c1nc2cc3nc4ccccc4[nH]c3cc2n1,54*,-12,-8,3,-9,-2
SMILES,OX1R antag-1,GPR7 antag,CHO parental Ca,TAAR1 ag,OX1R antag-2,TAAR1 antagonist
CCCn1c(=O)[nH]c(=O)c2c1nc(-c1cc([N+](=O)[O-])ccc1Cl)n2CCOC,41*,-8,-21,7,-24,-24
CCOC(=O)C1CCN(C(=O)COC(=O)c2ccc([N+](=O)[O-])o2)CC1,33*,·,-6,1,-14,-3
CCN(CC)C(=O)c1cccc(NC(=O)c2cc(-c3ccccn3)nc3ccccc23)c1,8,·,-15,17,-7,49*
O=c1oc2ccc3ccccc3c2cc1-c1nnc(-c2ccccc2)o1,74*,12,-5,4,-2,-2
O=C1CS/C(=N/N=C/c2ccc(OS(=O)(=O)c3ccccc3)cc2)N1,70*,-1,1,-1,0,3
CN(C)C(=O)C[C@H]1C[C@@H]2c3cc(NC(=O)NC4CCCC4)ccc3O[C@@H]2[C@@H](CO)O1,·,·,·,0,·,-8
Cc1ccc(Cn2c(O)c(N=O)c3ccccc32)cc1,24,1,-9,3,-15,-6
CCN(CC)C(=O)CCCc1c[nH]c2ccccc12,18,13,3,4,-18,5
O=c1[nH]c(=O)n(C(c2ccccc2)c2ccccc2)cc1Br,7,-8,-2,4,-15,-24
N#Cc1cccnc1N1CCN(C(=O)c2cccc3c2C(=O)c2ccc(Cl)cc2S3(=O)=O)CC1,34*,·,-24,20,-19,19
Cc1ccccc1S(=O)(=O)Cc1ccc(C(=O)NC2CCC(C)CC2)o1 (stereo not drawn),6,-2,-6,2,-19,-27
Cc1ccc(OCCOC(=O)C2CCN(S(=O)(=O)c3ccc(C)c(C)c3)CC2)cc1,16,·,29*,2,-5,24
C=CCNc1ncnc2c1ncn2[C@H]1CN(Cc2ccccc2)C[C@@H](CO)O1,·,·,·,1,·,-22
N#C/C(=N\Nc1ccc(Cl)cc1)C(N)=S,49*,11,18,10,21,0
Cc1c(O)ccc(C(=O)COc2ccccc2F)c1O,37*,-7,5,22,7,32
O=C(Nc1ccc([N+](=O)[O-])cc1Cl)c1cc(Cl)ccc1O,68*,·,29,6,33,-26
CCCCn1nnnc1C1(C)CCC(=O)N1Cc1ccc(OC)cc1 (stereo not drawn),·,·,·,3,·,3
Nc1nonc1-n1nnc(C(=O)N/N=C/c2ccccn2)c1CNc1ccccc1,50*,-17,-21,16,0,11
Oc1c(Br)cc(Br)cc1C=Nc1cccc2ncccc12,54*,·,-4,1,-11,-4
